Assays:
Enterovirus A71 [1] = test: Inhibitory activity against Human enterovirus 71 strain 4643 using plaque reduction assay; format: functional, organism-based; settings: Enterovirus A
How it was run: (§1)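 EV71 strain 4643 titrated by plaque reduction in human rhabdomyosarcoma (RD) cells. Values are means of triplicate wells, and each experiment was run at least twice.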

[2] = Cytotoxicity against Human rhabdomyosarcoma cells using plaque reduction assay; format: functional
How it was run: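 Cytotoxicity was measured in human rhabdomyosarcoma (RD) cells. Values are means of triplicate wells from experiments done at least twice.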

Enterovirus A71 [3] = test: Inhibitory activity against human enterovirus 71 strain 4643 using plaque reduction assay; format: functional, organism-based; settings: Enterovirus A; how it was run: as §1
Enterovirus A71 [4] = test: Inhibitory activity against Human Enterovirus 71 (1743) B using plaque reduction assay; format: functional, organism-based; settings: Enterovirus A
How it was run: (§2)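 Panel screen by plaque reduction against representative human enteroviruses and rhinoviruses. Each value is a mean of triplicate wells, with all experiments performed at least twice.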

Enterovirus A71 [5] = test: Inhibitory activity against Human Enterovirus 71 (2086) C using plaque reduction assay; format: functional, organism-based; settings: Enterovirus A; how it was run: as §2
Enterovirus A71 [6] = test: Inhibitory activity against Human Enterovirus 71 (2231) C using plaque reduction assay; format: functional, organism-based; settings: Enterovirus A; how it was run: as §2
Enterovirus A71 [7] = test: Inhibitory activity against Human Enterovirus 71 (4643) C using plaque reduction assay; format: functional, organism-based; settings: Enterovirus A; how it was run: as §2
Enterovirus A71 [8] = test: Inhibitory activity against Human Enterovirus 71 (BrCr) A using plaque reduction assay; format: functional, organism-based; how it was run: as §2
rhinovirus A2 = test: Inhibitory activity against Human rhinovirus 2 using plaque reduction assay; format: functional, organism-based, Human rhinovirus sp.; settings: Rhinovirus A; how it was run: as §2
rhinovirus B14 = test: Inhibitory activity against Human rhinovirus 14 using plaque reduction assay; format: functional, organism-based, Human rhinovirus sp.; settings: Rhinovirus B; how it was run: as §2
Echovirus = test: Inhibitory activity against Echovirus 29 using plaque reduction assay; format: functional, organism-based; how it was run: as §2
Coxsackievirus [9] = test: Inhibitory activity against Coxsackievirus A9 using plaque reduction assay; format: functional, organism-based; how it was run: as §2
Coxsackievirus [10] = test: Inhibitory activity against Coxsackievirus B1 using plaque reduction assay; format: functional, organism-based; how it was run: as §2
Coxsackievirus [11] = test: Inhibitory activity against Coxsackievirus B2 using plaque reduction assay; format: functional, organism-based; how it was run: as §2
Coxsackievirus [12] = test: Inhibitory activity against Coxsackievirus B3 using plaque reduction assay; format: functional, organism-based; how it was run: as §2
Coxsackievirus [13] = test: Inhibitory activity against Coxsackievirus B4 using plaque reduction assay; format: functional, organism-based; how it was run: as §2
Coxsackievirus [14] = test: Inhibitory activity against Coxsackievirus B5 using plaque reduction assay; format: functional, organism-based; how it was run: as §2
Coxsackievirus [15] = test: Inhibitory activity against Coxsackievirus B6 using plaque reduction assay; format: functional, organism-based; how it was run: as §2
Coxsackievirus [16] = test: Inhibitory activity against Coxsackievirus A16 using plaque reduction assay; format: functional, organism-based; how it was run: as §2
Coxsackievirus [17] = test: Inhibitory activity against Coxsackievirus A24 using plaque reduction assay; format: functional, organism-based; how it was run: as §2
Enterovirus D68 = test: Inhibitory activity against Human Enterovirus 68 using plaque reduction assay; settings: Enterovirus D
Enterovirus = test: Inhibitory activity against Enterovirus 68 using plaque reduction assay; format: functional, organism-based; how it was run: as §2
Coxsackievirus [18] = test: Inhibitory activity against Coxsackievirus A10 using plaque reduction assay; format: functional, organism-based; how it was run: as §2
Enterovirus A71 [19] = test: Inhibitory activity against human Enterovirus 71 (1743) B using plaque reduction assay; format: functional, organism-based; settings: Enterovirus A; how it was run: as §2
Enterovirus A71 [20] = test: Inhibitory activity against human Enterovirus 71 (2086) C using plaque reduction assay; format: functional, organism-based; settings: Enterovirus A; how it was run: as §2
Enterovirus A71 [21] = test: Inhibitory activity against human Enterovirus 71 (2231) C using plaque reduction assay; format: functional, organism-based; settings: Enterovirus A; how it was run: as §2
Enterovirus A71 [22] = test: Inhibitory activity against human Enterovirus 71 (4643) C using plaque reduction assay; format: functional, organism-based; settings: Enterovirus A; how it was run: as §2
Enterovirus A71 [23] = test: Inhibitory activity against human Enterovirus 71 (BrCr) A using plaque reduction assay; format: functional, organism-based; how it was run: as §2

| Structure (SMILES) | IC50 (Enterovirus A71 [1]) [nM] | CC50 [2] [µM] | IC50 (Enterovirus A71 [4]) [nM] | IC50 (Enterovirus A71 [5]) [nM] | IC50 (Enterovirus A71 [6]) [nM] | IC50 (Enterovirus A71 [7]) [nM] | IC50 (Enterovirus A71 [8]) [nM] | IC50 (rhinovirus A2) [µM] | IC50 (rhinovirus B14) [µM] | IC50 (Echovirus) [nM] | IC50 (Coxsackievirus [9]) [nM] | IC50 (Coxsackievirus [10]) [µM] | IC50 (Coxsackievirus [11]) [µM] | IC50 (Coxsackievirus [12]) [µM] | IC50 (Coxsackievirus [13]) [nM] | IC50 (Coxsackievirus [14]) [µM] | IC50 (Coxsackievirus [15]) [µM] | IC50 (Coxsackievirus [16]) [µM] | IC50 (Coxsackievirus [17]) [µM] | IC50 (Enterovirus) [µM] | further results |
| --- | --- | --- | --- | --- | --- | --- | --- | --- | --- | --- | --- | --- | --- | --- | --- | --- | --- | --- | --- | --- | --- |
| CC(C)(CCOc1ccc(-c2ccc(Cl)cc2)cc1)CCN1CCN(c2ccncc2)C1=O | 40 | > 25 | – | – | – | – | – | – | – | – | – | – | – | – | – | – | – | – | – | – | – |
| C[C@H](CCOc1ccc(-c2ccc(Cl)cc2)cc1)CCN1CCN(c2ccncc2)C1=O | 3 | > 25 | 26 | 8 | 24 | 3 | 33 | > 25 | > 25 | 1300 | 19 | > 25 | > 25 | > 25 | 1250 | 4.85 | > 25 | 6.92 | > 25 | – | IC50 (Enterovirus A71 [3]): 3 nM; IC50 (Enterovirus D68): > 25 µM |
| C[C@@H](CCOc1ccc(-c2ccc(Cl)cc2)cc1)CCN1CCN(c2ccncc2)C1=O | 33 | > 25 | 170 | 49 | 160 | 33 | 320 | > 25 | > 25 | 1470 | 150 | > 25 | > 25 | > 25 | 2050 | 2.08 | > 25 | > 25 | > 25 | > 25 | IC50 (Coxsackievirus [18]): > 25 µM |
| O=C1N(CCCCCOc2ccc(-c3ccc(Cl)cc3)cc2)CCN1c1ccncc1 | 54 | > 25 | – | – | – | – | – | > 25 | > 25 | 390 | – | > 25 | > 25 | > 25 | 1300 | – | > 25 | > 25 | – | > 25 | IC50 (Enterovirus A71 [19]): 92 nM; IC50 (Enterovirus A71 [20]): 43 nM; IC50 (Enterovirus A71 [21]): 92 nM; IC50 (Enterovirus A71 [22]): 54 nM; IC50 (Enterovirus A71 [23]): 130 nM; IC50 (Coxsackievirus [18]): > 25 µM |

From ChEMBL document CHEMBL1141044, “Synthesis and antipicornavirus activity of (R)- and (S)-1-[5-(4'-chlorobiphenyl-4-yloxy)-3-methylpentyl]-3-pyridin-4-yl-imidazolidin-2-one” (Bioorg Med Chem Lett, 2005)
